Experiments:
[1] = biological target: T1, Plasminogen (Homo sapiens, UniProt P00747); assay: Inhibition of human plasmin using Mes-DSer(Bzl)-Phe-Arg-AMC as substrate by Dixon plot analysis
[2] = biological target: Vitamin K-dependent protein C (Homo sapiens, UniProt P04070); assay: Inhibition of human activated Protein C using Mes-DArg-Pro-Arg-AMC as substrate by Dixon plot analysis
In short: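 Human aPC, 293 pM final. Run at room temperature in 50 mM Tris·HCl pH 8.0 with 154 mM NaCl. Substrate Mes-DArg-Pro-Arg-AMC, KM 26 μM. Fluorescence was read at ex 355 / em 460 nm, with reaction started by enzyme. Ki came from Dixon plots, mean of at least two measurements.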

[3] = biological target: Trypsin (Sus scrofa, UniProt P00761); assay: Inhibition of porcine trypsin using Mes-DArg-Gly-Arg-AMC as substrate by Dixon plot analysis
Trypsin (Sus scrofa, UniProt P00761), sequence (P00761 whole entry): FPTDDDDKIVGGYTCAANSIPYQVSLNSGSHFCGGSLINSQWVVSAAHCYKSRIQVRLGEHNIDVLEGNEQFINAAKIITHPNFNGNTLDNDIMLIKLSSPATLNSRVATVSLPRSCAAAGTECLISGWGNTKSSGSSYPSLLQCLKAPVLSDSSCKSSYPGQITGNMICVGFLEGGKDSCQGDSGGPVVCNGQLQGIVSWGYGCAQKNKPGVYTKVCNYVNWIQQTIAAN
In short: (§1)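 Porcine trypsin, 30 pM final, with substrate Mes-DArg-Gly-Arg-AMC (KM 8.3 μM). Buffer was 50 mM Tris·HCl pH 8.0 containing 154 mM NaCl, at room temperature. Reaction was started by enzyme and fluorescence read at ex 355 / em 460 nm. Ki was obtained from Dixon plots, mean of at least two measurements.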

[4] = biological target: Plasma kallikrein (Homo sapiens, UniProt P03952); assay: Inhibition of human plasma kallikrein using Mes-DArg-Pro-Arg-AMC as substrate by Dixon plot analysis
Plasma kallikrein, sequence (P03952 20-390 limits assumed): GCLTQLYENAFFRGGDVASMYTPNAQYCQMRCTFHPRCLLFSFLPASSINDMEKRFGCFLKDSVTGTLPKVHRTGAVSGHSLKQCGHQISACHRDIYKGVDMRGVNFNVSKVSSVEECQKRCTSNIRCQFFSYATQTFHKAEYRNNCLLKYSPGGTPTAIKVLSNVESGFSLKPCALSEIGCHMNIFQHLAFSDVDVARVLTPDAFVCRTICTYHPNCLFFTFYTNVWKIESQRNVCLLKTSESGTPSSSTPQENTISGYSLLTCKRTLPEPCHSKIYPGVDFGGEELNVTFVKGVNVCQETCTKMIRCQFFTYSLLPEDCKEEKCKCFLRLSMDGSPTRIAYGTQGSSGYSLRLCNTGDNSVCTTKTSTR
Plasma kallikrein, sequence (P03952 391-638 limits assumed): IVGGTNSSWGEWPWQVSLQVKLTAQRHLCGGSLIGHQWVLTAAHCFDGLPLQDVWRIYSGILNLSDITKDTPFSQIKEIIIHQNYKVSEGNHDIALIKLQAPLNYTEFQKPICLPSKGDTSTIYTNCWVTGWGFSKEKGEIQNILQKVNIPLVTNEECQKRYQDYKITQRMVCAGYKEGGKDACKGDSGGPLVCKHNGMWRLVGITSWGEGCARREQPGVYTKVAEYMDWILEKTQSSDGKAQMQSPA
In short: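 Human plasma kallikrein (112 pM final) was assayed at room temperature in Tris·HCl 50 mM pH 8.0 with NaCl 154 mM. Mes-DArg-Pro-Arg-AMC served as substrate (KM 39 μM). Fluorescence was read at ex 355 / em 460 nm, with reactions started by enzyme.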

[5] = biological target: Coagulation factor X (Homo sapiens, UniProt P00742); assay: Inhibition of human f10a using Mes-DArg-Pro-Arg-AMC as substrate by Dixon plot analysis
Coagulation factor X, sequence (P00742 41-179 limits assumed): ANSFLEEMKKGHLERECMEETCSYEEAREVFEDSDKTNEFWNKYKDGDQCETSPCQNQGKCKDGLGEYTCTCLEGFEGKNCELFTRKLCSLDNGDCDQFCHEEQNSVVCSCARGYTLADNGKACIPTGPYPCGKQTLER
Coagulation factor X, sequence (P00742 235-488 limits assumed): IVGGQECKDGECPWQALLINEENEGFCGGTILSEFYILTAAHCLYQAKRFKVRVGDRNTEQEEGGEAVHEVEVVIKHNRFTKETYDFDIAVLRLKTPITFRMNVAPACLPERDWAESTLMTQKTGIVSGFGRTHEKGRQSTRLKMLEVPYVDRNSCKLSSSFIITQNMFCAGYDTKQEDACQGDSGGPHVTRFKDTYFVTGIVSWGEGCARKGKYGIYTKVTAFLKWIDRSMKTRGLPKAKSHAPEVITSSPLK
In short: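 Human factor Xa, 97 pM in assay, in 50 mM Tris·HCl pH 8.0 with 154 mM NaCl at room temperature. Fluorogenic substrate Mes-DArg-Pro-Arg-AMC (KM 28 μM), read at ex 355 / em 460 nm after starting with enzyme. Ki was taken from Dixon plots and averaged over at least two measurements.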

[6] = biological target: Prothrombin (Bos taurus, UniProt P00735); assay: Inhibition of bovine thrombin using Tos-Gly-Pro-Arg-AMC as substrate by Dixon plot analysis
In short: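 Bovine thrombin at 31 pM in assay, KM 5.4 μM for the substrate. Run at room temperature in 50 mM Tris·HCl pH 8.0 with 154 mM NaCl. Fluorescence read at ex 355 / em 460 nm, reaction started by enzyme addition. Ki from Dixon plots, average of at least two measurements.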

[7] = biological target: T1, Plasminogen; assay: Binding affinity to human plasmin assessed as slow binding constant in presence of Mes-DArg-Phe-Arg-AMC after 20 mins by Dixon plot analysis
[8] = system: Plasma; assay: Antifibrinolytic activity in human plasma assessed as inhibition of tPA-induced plasmin formation after 40 mins; assay type: functional, cell-free
In short: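 Citrated human plasma at 37 °C with CaCl2 (12.5 mM in assay), tissue factor (stock 1/500 in assay) and tPA (12.3 nM in assay). Inhibitor dilutions, from 10 mM DMSO stocks diluted in 0.9% NaCl, were preincubated 5 min at 37 °C with these reagents, then started with prewarmed plasma. OD405 was read over 40 min.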

[9] = biological target: Trypsin (Homo sapiens, UniProt P07477+P07478+P35030); assay: Inhibition of trypsin (unknown origin); assay type: protein assay; in short: as §1
[10] = system: Plasma; assay: Inhibition of TF/Ca2+-induced clotting in human plasma after 40 mins; assay type: cell-free
In short: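 Clotting was triggered in citrated human plasma at 37 °C by tissue factor (stock 1/500 in assay) plus CaCl2 (12.5 mM in assay), with tPA 12.3 nM present. Inhibitor was tested at 10–200 nM after 5 min preincubation of reagents at 37 °C. Clot formation was followed as the rapid initial OD405 rise to a plateau, read over 40 min.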

T1 sequence (P00747 97-580 limits assumed): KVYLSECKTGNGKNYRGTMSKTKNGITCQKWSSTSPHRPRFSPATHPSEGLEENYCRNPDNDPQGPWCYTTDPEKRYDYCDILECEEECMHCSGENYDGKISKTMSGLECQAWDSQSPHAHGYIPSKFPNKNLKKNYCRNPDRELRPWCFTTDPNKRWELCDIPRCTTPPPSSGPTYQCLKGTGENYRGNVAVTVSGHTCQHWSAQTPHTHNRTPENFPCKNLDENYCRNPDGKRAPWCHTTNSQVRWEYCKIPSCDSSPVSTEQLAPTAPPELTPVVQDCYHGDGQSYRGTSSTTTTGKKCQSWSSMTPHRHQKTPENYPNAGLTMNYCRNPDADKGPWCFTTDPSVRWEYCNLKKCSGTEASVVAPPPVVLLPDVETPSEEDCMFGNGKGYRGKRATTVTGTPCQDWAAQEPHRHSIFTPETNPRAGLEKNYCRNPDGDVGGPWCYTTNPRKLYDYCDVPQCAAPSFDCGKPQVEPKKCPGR
T1 sequence (P00747 581-810 limits assumed): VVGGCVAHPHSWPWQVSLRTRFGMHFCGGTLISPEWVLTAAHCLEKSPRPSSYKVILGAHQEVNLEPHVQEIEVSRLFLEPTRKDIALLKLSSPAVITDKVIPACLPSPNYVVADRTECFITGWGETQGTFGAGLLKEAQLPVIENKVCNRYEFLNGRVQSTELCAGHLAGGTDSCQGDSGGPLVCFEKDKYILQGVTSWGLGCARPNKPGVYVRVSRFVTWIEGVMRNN
Vitamin K-dependent protein C, sequence (P04070 43-197 limits assumed): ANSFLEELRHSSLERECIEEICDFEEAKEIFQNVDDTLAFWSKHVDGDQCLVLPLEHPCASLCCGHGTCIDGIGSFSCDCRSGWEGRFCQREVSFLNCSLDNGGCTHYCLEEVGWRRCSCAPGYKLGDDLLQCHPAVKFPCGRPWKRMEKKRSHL
Vitamin K-dependent protein C, sequence (P04070 212-461 limits assumed): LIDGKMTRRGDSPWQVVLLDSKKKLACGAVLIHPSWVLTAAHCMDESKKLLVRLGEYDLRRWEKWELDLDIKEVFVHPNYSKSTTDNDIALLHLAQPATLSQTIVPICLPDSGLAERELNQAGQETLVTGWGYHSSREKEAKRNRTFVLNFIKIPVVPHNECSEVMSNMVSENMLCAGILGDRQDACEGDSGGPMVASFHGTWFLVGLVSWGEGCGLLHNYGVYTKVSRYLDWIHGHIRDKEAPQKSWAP

Row | SMILES | Ki [1] [nM] | Ki [2] [µM] | Ki [3] [µM] | Ki [4] [µM] | Ki [5] [µM] | Ki [6] [µM] | Ki [7] [µM] | IC50 [8] [µM] | Ki [9] [µM] | Activity [10]
1 | N=C(N)c1ccc(CNC(=O)[C@@H]2Cc3ccc(cc3)NC(=O)CN3CCN(CC3)CC(=O)Nc3ccc(cc3)C[C@@H](N)C(=O)N2)cc1 | 66.3 | 130 | – | 9.09 | 114 | 173 | – | – | – | –
2 | N=C(N)c1ccc(CNC(=O)[C@@H]2Cc3ccc(cc3)NC(=O)CN3CCN(CC3)CC(=O)Nc3ccc(cc3)C[C@@H](NS(=O)(=O)NC3CCCCC3)C(=O)N2)cc1 | – | > 30 | 0.136 | – | – | 15.8 | 0.00042 | 0.053 | – | –
3 | N=C(N)c1ccc(CNC(=O)[C@@H]2Cc3ccc(cc3)NC(=O)CN3CCN(CC3)CC(=O)Nc3ccc(cc3)C[C@@H](NC(=O)OCc3ccccc3)C(=O)N2)cc1 | 5.2 | 93.4 | – | – | – | – | – | – | – | –
4 | N=C(N)c1ccc(CNC(=O)[C@H](Cc2cccc(CN)c2)NC(=O)[C@@H](CCCc2ccccc2)NS(=O)(=O)Cc2cccc(C(=O)O)c2)cc1 | – | – | – | – | – | – | – | – | 0.0036 | Toxic
5 | CC(C)(C)OC(=O)N[C@@H]1Cc2ccc(cc2)NC(=O)CCN2CCN(CCC(=O)Nc3ccc(cc3)C[C@@H](C(=O)NCc3ccc(CN)cc3)NC1=O)CC2 | 19.7 | > 100 | 3.15 | > 100 | > 100 | 15.6 | – | – | – | –
6 | N=C(N)c1ccc(CNC(=O)[C@@H]2Cc3ccc(cc3)NC(=O)CCN3CCN(CCC(=O)Nc4ccc(cc4)C[C@@H](NS(=O)(=O)c4ccccc4)C(=O)N2)CC3)cc1 | 0.07 | > 13 | 0.062 | 0.8 | > 13 | 42.7 | – | – | – | –

Second part, led by results:

Row | Ki [1] [nM] | Ki [2] [µM] | Ki [3] [µM] | Ki [4] [µM] | Ki [5] [µM] | Ki [6] [µM] | Ki [7] [µM] | IC50 [8] [µM] | Ki [9] [µM] | SMILES | Activity [10]
7 | 1.2 | 32 | 0.156 | – | – | – | – | – | – | NCc1ccc(CNC(=O)[C@@H]2Cc3ccc(cc3)NC(=O)CCN3CCN(CCC(=O)Nc4ccc(cc4)C[C@@H](NS(=O)(=O)Cc4ccccc4)C(=O)N2)CC3)cc1 | –
8 | 3.93 | 28 | 0.757 | 7.41 | 16.1 | 0.199 | – | – | – | N=C(N)c1ccc(CNC(=O)[C@@H]2Cc3ccc(cc3)NC(=O)CCN3CCN(CCC(=O)Nc4ccc(cc4)C[C@@H](NC(=O)CCc4ccccc4)C(=O)N2)CC3)cc1 | –
9 | 3.7 | 49.3 | 0.59 | 10.4 | 28.9 | 1.71 | – | – | – | N=C(N)NCCCCNC(=O)[C@@H]1Cc2ccc(cc2)NC(=O)CCN2CCN(CCC(=O)Nc3ccc(cc3)C[C@@H](NS(=O)(=O)NC3CCCCC3)C(=O)N1)CC2 | –
10 | 75.3 | 47.1 | 1.9 | 12.6 | 20.5 | 8.78 | – | – | – | N=C(N)c1ccc(CNC(=O)[C@@H]2Cc3ccc(cc3)NC(=O)CN3CCN(CC3)CC(=O)Nc3ccc(cc3)C[C@@H](NC(=O)CCCc3ccccc3)C(=O)N2)cc1 | –
11 | 0.13 | 17 | 0.021 | – | – | – | 0.00015 | 0.055 | – | N=C(N)c1ccc(CNC(=O)[C@@H]2Cc3ccc(cc3)NC(=O)CCN3CCN(CCC(=O)Nc4ccc(cc4)C[C@@H](NS(=O)(=O)NC4CCCCC4)C(=O)N2)CC3)cc1 | –
12 | 22.7 | 39.7 | 1 | 10.5 | 11.5 | 0.712 | – | – | – | N=C(N)c1ccc(CNC(=O)[C@@H]2Cc3ccc(cc3)NC(=O)CCN3CCN(CCC(=O)Nc4ccc(cc4)C[C@@H](NC(=O)CCCc4ccccc4)C(=O)N2)CC3)cc1 | –
13 | – | 74.7 | – | – | – | – | – | – | – | CN(C)S(=O)(=O)N[C@@H]1Cc2ccc(cc2)NC(=O)CN2CCN(CC2)CC(=O)Nc2ccc(cc2)C[C@@H](C(=O)NCc2ccc(C(=N)N)cc2)NC1=O | –

From ChEMBL document CHEMBL4425109, “Optimization of Cyclic Plasmin Inhibitors: From Benzamidines to Benzylamines” (J Med Chem, 2016)
